RanGTP-Imp inh: inhibitors of RanGTP-importin-beta interaction, primary screen, biochemical, FRET, CFP-Ran, YFP-importin-beta, homogeneous; Ran GTPase (GTP-bound) - importin-beta complex; cell-free CFP-Ran/YFP-importin-beta FRET ratio; inhibition, % (no concentration beside the values); 300,000 compounds, 1.1% hits; AID 2216, 2009;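 active = more than half of the replicate wells show a fall in the fluorescence ratio signal beyond about 16%, limit read from the data, passing the limit was not always enough; inconclusive = exactly half of the replicate wells pass the set limit; inactive = fewer than half of replicates pass the limit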;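 also: 0% = DMSO wells and 100% = Ran loaded with GDP instead of GTP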
Runt-SMMHC FRET: inhibitors of RUNX1 Runt–CBFb-SMMHC binding, primary screen, biochemical, FRET, Cerulean-Runt, Venus-CBFb-SMMHC, uHTS | Cerulean-Runt/Venus-CBFb-SMMHC FRET ratio 530/480, 1 h | 220,000 compounds, 0.74% hits | Runt-related transcription factor 1 (Homo sapiens) + Core-binding factor subunit beta … | inhibition, % at 20 µM;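 active = mean inhibition across duplicate retests at 20 µM reaching about 50%, limit read from the data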;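 also: 0% = DMSO wells and 100% = wells with excess untagged CBFb-SMMHC; inhibitors lower the FRET ratio by blocking Runt binding to CBFb-SMMHC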
Target sequence (Q01196 whole entry, looked up): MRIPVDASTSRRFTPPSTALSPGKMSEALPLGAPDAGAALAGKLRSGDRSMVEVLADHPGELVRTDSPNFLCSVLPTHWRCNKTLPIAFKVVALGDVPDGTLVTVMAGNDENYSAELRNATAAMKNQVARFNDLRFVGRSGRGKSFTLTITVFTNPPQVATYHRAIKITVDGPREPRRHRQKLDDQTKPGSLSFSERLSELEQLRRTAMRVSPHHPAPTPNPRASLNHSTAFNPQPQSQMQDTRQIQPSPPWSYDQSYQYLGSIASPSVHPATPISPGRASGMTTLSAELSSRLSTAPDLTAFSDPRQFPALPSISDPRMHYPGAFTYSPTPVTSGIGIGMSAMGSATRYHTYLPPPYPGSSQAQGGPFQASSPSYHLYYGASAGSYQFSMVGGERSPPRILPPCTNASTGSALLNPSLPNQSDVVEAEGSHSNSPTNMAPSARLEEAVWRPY
Target sequence (Q13951 whole entry, looked up): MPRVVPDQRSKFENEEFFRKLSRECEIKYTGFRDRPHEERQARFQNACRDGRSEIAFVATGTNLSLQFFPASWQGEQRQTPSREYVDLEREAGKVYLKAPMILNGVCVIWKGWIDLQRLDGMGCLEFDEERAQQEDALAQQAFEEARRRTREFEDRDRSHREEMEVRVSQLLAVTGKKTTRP
Runt-CBFb FRET: inhibitors of RUNX1 Runt–CBFb binding, primary screen, biochemical, FRET, Cerulean-Runt, Venus-CBFb, uHTS; Cerulean-Runt/Venus-CBFb FRET ratio 530/480, 1 h; inhibition, % at 20 µM; 220,000 compounds, 0.46% hits; AID 1496, 2009;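 active = inhibition over about 50% at 20 µM in the single-dose screen, limit read from the data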;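 also: 0% = DMSO wells and 100% = excess unlabeled CBFb competitor control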
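System: Cerulean-labeled Runt domain protein | Quantity: 100 nM of each labeled protein | Schedule: 1 h compound exposure, room temperature | Detection: Fluorescence energy transfer, 422 nm excitation, 530/480 nm emission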
Hck-Nef inh: inhibitors of Nef-activated human Hck kinase, primary screen, biochemical, Z-Lyte FRET, 384-well, Hck-YEEI. Tyrosine-protein kinase HCK (Homo sapiens), P08631. Recombinant Hck-YEEI plus Nef, Z-Lyte FRET kinase assay. inhibition, % at 20 µM. 220,000 compounds, 0.68% hits. AID 463187, 2010;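 active = Hck-Nef kinase inhibition above about 50%, limit read from the data; inactive = inhibition below that limit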;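 also: 0% = DMSO with Hck plus Nef and 100% = Hck alone without Nef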
Numbers without * were called inactive; ? = inconclusive; nt = not tested or not shown; + = active, no number; ! = repeats disagree. This is a sample that favours compounds with a hit; in the whole collection about 1.9% have one here.

SMILES	RanGTP-Imp inh	Runt-SMMHC FRET	Runt-CBFb FRET	Hck-Nef inh
COc1ccccc1/C=C/c1nc2ccc(OC(C)=O)cc2c(=O)o1	1	nt	nt	nt
COC(=O)c1c(/N=C/N(C)C)sc2c1CCN(c1ncc(C(F)(F)F)cc1Cl)C2	9	58*	5	25
O=C(O)c1cccc(-n2cccc2/C=C2/NC(=O)N(c3ccc(Cl)cc3)C2=O)c1	nt	13	39	82*
N=c1oc2ccccc2cc1-c1nc(-c2ccccc2)cs1	44*	-160	-60	-1
Cc1ccc(C(=O)C(c2ccccc2)N2Cc3ccccc3C2=N)cc1 (stereo unspecified)	-3	-4	-4	3
Cc1ccc2nc3c(cc(C(=O)NCCc4ccccc4)c(=N)n3CCCN3CCOCC3)c(=O)n2c1	168*	nt	nt	nt
S=C(Nc1ccc(N2CCOCC2)cc1)Nc1ccc2nc(-c3ccco3)c(-c3ccco3)nc2c1	20*	-388	-95	1
N#Cc1c2c(c(NCCN3CCOCC3)n3c1nc1ccccc13)CCCC2	45*	111*	50*	31
CC(C)(C)c1ccc(C(=O)Nc2cccc3c(=O)[nH][nH]c(=O)c23)cc1	39*	78	4	-4
C=CCOC(=O)C(C#N)c1nc2ccccc2nc1N1CCN(Cc2ccccc2)CC1 (stereo unspecified)	nt	68*	0	-3
CCc1c(C)c(C#N)c2nc3ccccc3n2c1Cl	21*	-31	-10	4
COc1ccc(Cl)cc1NC(=O)c1nnn(CC(=O)Nc2ccc3c(c2)OCO3)c1N	5	nt	nt	nt
O=C(NC(Cc1ccccc1)C(=O)O)/C(=C\c1ccc(Br)cc1)NC(=O)c1ccc(Br)o1 (stereo unspecified)	12	nt	nt	nt
CCC(Sc1nc2cc(OC)c(OC)cc2c(=O)n1CCc1ccc(OC)c(OC)c1)C(=O)NCCOC (stereo unspecified)	0	0	-2	25
COC(=O)C1=CN(C(C)C)C=C(C(=O)OC)C1c1cc(Br)c(OC)c(OC)c1	59*	75*	114*	61*
CCn1nc(NC(=O)C2CCCO2)c2cc3cc(C)ccc3nc21 (stereo unspecified)	44*	45	30	9
Cc1ccc(NC(=S)N2CCN(S(C)(=O)=O)CC2)cc1Cl	2	nt	nt	nt
COc1ccc(CCNC(=O)c2cc3c(=O)n4ccccc4nc3n(C3CCCCC3)c2=N)cc1	63*	nt	nt	nt
COC(=O)c1cc(C)sc1NC(=O)CSc1ncccn1	1	nt	nt	nt
COc1cc2c(cc1OC)CN(CC(=O)Nc1cccc([N+](=O)[O-])c1)CC2	0	nt	nt	nt
COc1ccccc1S(=O)(=O)Nc1cc(C)nn1-c1ccc(C)cc1	2	nt	nt	nt
CC(=O)N1CC(=O)N(c2ccccc2)C1=O	-2	nt	nt	nt
Cc1nnnn1CC(=O)Nc1cccc([N+](=O)[O-])c1	0	1	-2	-62
N#CC1=C2SCN(Cc3ccccc3)CN2C(=O)CC1c1ccc2c(c1)OCO2 (stereo unspecified)	?	24	29	0
CCOC(=O)CNS(=O)(=O)c1ccc2c3c(cccc13)C(=O)N2CC	21*	86*	0	-53
SMILES	RanGTP-Imp inh	Runt-SMMHC FRET	Runt-CBFb FRET	Hck-Nef inh
Cc1ccc(NC(=O)CN2C(=O)S/C(=C\c3ccc(-c4cccc(C(=O)O)c4C)o3)C2=O)cc1	42*	-10	25	3
COc1ccc(C2/C(=C(/O)c3ccc4c(c3)CC(C)O4)C(=O)C(=O)N2Cc2cccnc2)cc1 (stereo unspecified)	1	nt	nt	nt
O=S(=O)(c1ccc2ncn(O)c2c1)N1CCOCC1	-4	0	-2	13
COc1ccc(NC(=O)NNc2cc(N3CCOCC3)nc(N3CCOCC3)n2)cc1	66*	4	2	19
O=[N+]([O-])c1ccc(Oc2cccc(C(F)(F)F)c2)nc1	-2	4	1	16
CCNC(=O)c1cc2c(=O)n3cccc(C)c3nc2n(CCc2ccccc2)c1=N	186*	62*	17	98*
CCN1CCc2nc(NC(=O)c3ccccc3)sc2C1	53*	109*	44	9
O=C1Nc2cc3c(cc2Sc2ccccc21)OCCO3	2	0	0	-1
CC(C)c1nc(SCC(=O)Nc2ccc3c(c2)OCCO3)n[nH]1	20*	-3	0	10
O=C(CCc1ccccc1)NNC(=O)Nc1ccc(F)c(Cl)c1	2	nt	nt	nt
Cc1nn(C)cc1S(=O)(=O)N1CCCC(C(=O)O)C1 (stereo unspecified)	-4	-2	0	16
CN(C)S(=O)(=O)c1cccc(NC(=O)c2cc3c(=O)n4ccccc4nc3s2)c1	6	28	-34	17
CCCSc1nc(C)c2cc(C)cc(C)c2n1	-4	-2	2	-1
CS(=O)(=O)N(CC(=O)O)c1cc(Cl)cc(Cl)c1	2	1	1	6
Cc1nnc(N2CCN(C)CC2)c2nn(-c3ccc(Cl)cc3)c(C)c12	nt	nt	nt	6
C=CCn1c(=N)c(C(=O)NCCCOC)cc2c(=O)n3cccc(C)c3nc21	+	61*	18	200*
COc1ccc(OC)c(NC(=O)CN2CCc3ccccc3C2)c1	2	nt	nt	nt
CCC(=O)NCc1ccc2[nH]c(C)cc2c1	-4	-23	-2	25
CN1CCC2(CC1)C1CN(C)CC=C1C(C#N)=C(N)C2(C#N)C#N (stereo unspecified)	43*	75*	71*!	8
CC(/C=N/NC(=O)c1cccs1)=C\c1ccco1	20*	2	2	30
C=CCNC(=O)/C(C#N)=C/c1c(N2CC(C)OC(C)C2)nc2ccccn2c1=O (stereo unspecified)	42*	77*	4	10
Cc1nc2c3cc(Cl)ccc3n(CCN3CCCCC3)c2s1	5	3	-2	0
Cc1ccc2nc3c(cc(C#N)c(=O)n3-c3nccs3)c(=O)n2c1	191*	65*	12	185*
CC(C)(C)c1ccc(C(=O)NNc2cc(N3CCOCC3)nc(N3CCOCC3)n2)cc1	85*	-6	-1	18
Cc1cccn2c(=O)c3cc(C(=O)NC4CCCCC4)c(=N)n(Cc4ccccc4)c3nc12	186*	nt	nt	nt
SMILES	RanGTP-Imp inh	Runt-SMMHC FRET	Runt-CBFb FRET	Hck-Nef inh
Cc1ccc(C(=O)O)cc1NC(=S)NC(=O)c1ccc(-c2ccc(Cl)cc2)o1	-1	0	0	56*
CCNC(=S)N/N=C/c1cc(C)n(-c2ccc(Cl)cc2)c1C	1	4	0	-3
COc1cc(/C=N\NC(=O)c2ccc(-c3ccccc3)cc2)ccc1OCC(N)=O	-1	nt	nt	nt
CCCCc1c(C)c(C#N)c2nc3ccccc3n2c1NCCN(C)C	5	nt	nt	nt
Cc1cccn2c(=O)c3cc(C#N)c(=O)n(Cc4cccnc4)c3nc12	nt	41	79*	nt
CCOc1ccc(/C=C2/SC(=S)N(C(C(=O)O)c3ccccc3)C2=O)cc1OCC (stereo unspecified)	nt	-121	-40	62*

Bioassay records from PubChem.
